ChEMBL document CHEMBL1629683, “HIV-1 protease codon 36 polymorphisms and differential development of resistance to nelfinavir, lopinavir, and atazanavir in different HIV-1 subtypes” (Antimicrob Agents Chemother, 2010)
The source made the active and inactive calls. The calls are words filed in the database; no cut-off is given here.

Legend:
[1] = system: Human immunodeficiency virus 1; assay: Antiviral activity against HIV1 subtype B harboring protease polymorphism at M36 position M46I, I50L, N88S mutant gene infected in human cord blood mononuclear cells assessed as inhibition of viral replication […]; assay type: functional, organism-based; settings: Human immunodeficiency virus 1, subtype B
Outline: (§1)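 Cord blood mononuclear cells were PHA-stimulated for 72 h in RPMI 1640 with 10% FBS and IL-2. Cells were infected for 2 h with week-0 clonal virus or PI-selected virus (weeks 25 and 35 of selection). They were plated at 5 × 10⁵ cells/well with PI at 0.04 nM to 10 μM. Drug-containing medium was replenished on day 3, supernatant RT activity was read on day 7, and EC₅₀ was derived.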

[2] = system: Human immunodeficiency virus 1; assay: Antiviral activity against HIV1 subtype C harboring protease L23I, M46I/M, L89T mutant gene and polymorphism at M36 position infected in human cord blood mononuclear cells assessed as inhibition of viral replication […]; assay type: functional, organism-based; settings: Human immunodeficiency virus 1, subtype C; outline: as §1
[3] = system: Human immunodeficiency virus 1; assay: Antiviral activity against HIV1 subtype C harboring protease E35G mutant gene and polymorphism at I36 position infected in human cord blood mononuclear cells assessed as inhibition of viral replication […]; assay type: functional, organism-based; settings: Human immunodeficiency virus 1, subtype C; outline: as §1
[4] = system: Human immunodeficiency virus 1; assay: Antiviral activity against HIV1 subtype CRF02_AG harboring protease polymorphism at M36 position and I50FILV, A71V mutant gene infected in human cord blood mononuclear cells assessed as inhibition of viral replication […]; assay type: functional, organism-based; settings: Human immunodeficiency virus 1, subtype CRF02_AG; outline: as §1
[5] = system: Human immunodeficiency virus 1; assay: Antiviral activity against HIV1 subtype B harboring protease polymorphism at I36 position and M46I, I50L, N88S mutant gene infected in human cord blood mononuclear cells assessed as inhibition of viral replication […]; assay type: functional, organism-based; settings: Human immunodeficiency virus 1, subtype B; outline: as §1
[6] = system: Human immunodeficiency virus 1; assay: Antiviral activity against HIV1 subtype CRF02_AG harboring protease polymorphism at I36 position and I50FILV, A71V mutant gene infected in human cord blood mononuclear cells assessed as inhibition of viral replication […]; assay type: functional, organism-based; settings: Human immunodeficiency virus 1, subtype CRF02_AG; outline: as §1
[7] = system: Human immunodeficiency virus 1; assay: Antiviral activity against HIV1 subtype B harboring protease polymorphism at M36 position and L10F, V82A mutant gene infected in human cord blood mononuclear cells assessed as inhibition of viral replication after 48 hrs by luciferase reporter gene assay; assay type: functional, organism-based; settings: Human immunodeficiency virus 1, subtype B
[8] = system: Human immunodeficiency virus 1; assay: Antiviral activity against HIV1 subtype C harboring protease L10R, M46I, I54V, V82S mutant gene and polymorphism at M36 position infected in human cord blood mononuclear cells assessed as inhibition of viral replication […]; assay type: functional, organism-based; settings: Human immunodeficiency virus 1, subtype C; outline: as §1
[9] = system: Human immunodeficiency virus 1; assay: Antiviral activity against HIV1 subtype C harboring protease L32I, M46I/M, L76V mutant gene and polymorphism at I36 position infected in human cord blood mononuclear cells assessed as inhibition of viral replication after 48 hrs by luciferase reporter gene assay; assay type: functional, organism-based; settings: Human immunodeficiency virus 1, subtype C
[10] = system: Human immunodeficiency virus 1; assay: Antiviral activity against HIV1 subtype CRF02_AG harboring protease L76V, M46I, I84V mutant gene and polymorphism at M36 position infected in human cord blood mononuclear cells assessed as inhibition of viral replication […]; assay type: functional, organism-based; settings: Human immunodeficiency virus 1, subtype CRF02_AG; outline: as §1
[11] = system: Human immunodeficiency virus 1; assay: Selectivity ratio of EC50 for HIV1 subtype C harboring protease L10R, M46I, I54V, V82S mutant gene and polymorphism at M36 position to EC50 for wild type HIV1 subtype C; assay type: functional
[12] = system: Human immunodeficiency virus 1; assay: Selectivity ratio of EC50 for HIV1 subtype C harboring protease L32I, M46I/M, L76V mutant gene and polymorphism at I36 position to EC50 for wild type HIV1 subtype C; assay type: functional
[13] = system: Human immunodeficiency virus 1; assay: Selectivity ratio of EC50 for HIV1 subtype CRF02_AG harboring protease L76V, M46I, I84V mutant gene and polymorphism at M36 position to EC50 for wild type HIV1 subtype CRF02_AG; assay type: functional
[14] = system: Human immunodeficiency virus 1; assay: Selectivity ratio of EC50 for HIV1 subtype CRF02_AG harboring protease M46, I47A, I84V mutant gene and polymorphism at I36 position to EC50 for wild type HIV1 subtype CRF02_AG; assay type: functional
[15] = system: Human immunodeficiency virus 1; assay: Antiviral activity against HIV1 subtype CRF02_AG harboring protease M46, I47A, I84V mutant gene and polymorphism at I36 position infected in human cord blood mononuclear cells assessed as inhibition of viral replication on day 7 by RT activity assay; settings: Human immunodeficiency virus 1, subtype CRF02_AG, 7 days
[16] = system: Human immunodeficiency virus 1; assay: Antiviral activity against HIV1 subtype B harboring protease D30N, M46I, A71T and V77I mutant gene and polymorphism at M36 position of protease infected in human cord blood mononuclear cells assessed as inhibition of viral replication […]; assay type: functional, organism-based; settings: Human immunodeficiency virus 1, subtype B; outline: as §1
[17] = system: Human immunodeficiency virus 1; assay: Antiviral activity against wild type HIV1 subtype B infected in human cord blood mononuclear cells assessed as inhibition of viral replication after 48 hrs by luciferase reporter gene assay; assay type: functional, organism-based; settings: Human immunodeficiency virus 1, subtype B
[18] = system: Human immunodeficiency virus 1; assay: Antiviral activity against HIV1 subtype B harboring protease D30N, L33I, M46I, N88D mutant gene and polymorphism at I36 position infected in human cord blood mononuclear cells assessed as inhibition of viral replication […] by […]; assay type: functional, organism-based; settings: Human immunodeficiency virus 1, subtype B; outline: as §1
[19] = system: Human immunodeficiency virus 1; assay: Antiviral activity against wild type HIV1 subtype C infected in human cord blood mononuclear cells assessed as inhibition of viral replication after 48 hrs by luciferase reporter gene assay; assay type: functional, organism-based; settings: Human immunodeficiency virus 1, subtype C
[20] = system: Human immunodeficiency virus 1; assay: Antiviral activity against HIV1 subtype C harboring protease L23I, M46I, L89T mutant gene and polymorphism at M36 position infected in human cord blood mononuclear cells assessed as inhibition of viral replication […]; assay type: functional, organism-based; settings: Human immunodeficiency virus 1, subtype C; outline: as §1
[21] = system: Human immunodeficiency virus 1; assay: Antiviral activity against HIV1 subtype C harboring protease D30N, E35G, I85V, L90M mutant gene and polymorphism at I36 position infected in human cord blood mononuclear cells assessed as inhibition of viral replication […]; assay type: functional, organism-based; settings: Human immunodeficiency virus 1, subtype C; outline: as §1
[22] = system: Human immunodeficiency virus 1; assay: Selectivity ratio of EC50 for HIV1 subtype B harboring protease polymorphism at M36 position infected in human cord blood mononuclear cells to EC50 for HIV1 subtype B harboring protease polymorphism at I36 position infected in human cord blood mononuclear cells; assay type: functional
[23] = system: Human immunodeficiency virus 1; assay: Antiviral activity against wild type HIV1 subtype CRF02_AG infected in human cord blood mononuclear cells assessed as inhibition of viral replication after 48 hrs by luciferase reporter gene assay; assay type: functional, organism-based; settings: Human immunodeficiency virus 1, subtype CRF02_AG
[24] = system: Human immunodeficiency virus 1; assay: Antiviral activity against HIV1 subtype CRF02_AG harboring protease L33I, M46I, A71T mutant gene and polymorphism at M36 position infected in human cord blood mononuclear cells assessed as inhibition of viral replication […]; assay type: functional, organism-based; settings: Human immunodeficiency virus 1, subtype CRF02_AG; outline: as §1
[25] = system: Human immunodeficiency virus 1; assay: Antiviral activity against HIV1 subtype B harboring protease polymorphism at M36 position infected in human TZM-bl cells assessed as inhibition of viral replication after 48 hrs by luciferase reporter gene assay; assay type: functional, organism-based
Outline: (§2)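 TZM-bl cells (10⁴/well) in DMEM with 10% FBS were infected with the week-0 or week-35 polymorphic variant. After 48 h, cells were PBS-rinsed and lysed, and luciferase activity was read as relative light units. Results are means of three independent experiments run in duplicate.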

[26] = system: Human immunodeficiency virus 1; assay: Antiviral activity against HIV1 subtype B harboring protease polymorphism at I36 position infected in human TZM-bl cells assessed as inhibition of viral replication after 48 hrs by luciferase reporter gene assay; assay type: functional, organism-based; outline: as §2
[27] = system: Human immunodeficiency virus 1; assay: Antiviral activity against HIV1 subtype CRF02_AG harboring protease polymorphism at I36 position infected in human TZM-bl cells assessed as inhibition of viral replication after 48 hrs by luciferase reporter gene assay; assay type: functional, organism-based; outline: as §2
[28] = system: Human immunodeficiency virus 1; assay: Selectivity ratio of EC50 for HIV1 subtype C harboring protease polymorphism at I36 position to EC50 for wild type HIV1 subtype C; assay type: functional
[29] = system: Human immunodeficiency virus 1; assay: Selectivity ratio of EC50 for HIV1 subtype B harboring protease D30N, M46I, A71T and V77I mutant gene and polymorphism at M36 position to EC50 for wild type HIV1 subtype B; assay type: functional
[30] = system: Human immunodeficiency virus 1; assay: Selectivity ratio of EC50 for HIV1 subtype CRF02_AG harboring protease L33I, M46I, A71T mutant gene and polymorphism at M36 position to EC50 for wild type HIV1 subtype CRF02_AG; assay type: functional
[31] = system: Human immunodeficiency virus 1; assay: Selectivity ratio of EC50 for HIV1 subtype CRF02_AG harboring protease polymorphism at I36 position and M46 mutant gene to EC50 for wild type HIV1 subtype CRF02_AG; assay type: functional
[32] = system: Human immunodeficiency virus 1; assay: Selectivity ratio of EC50 for HIV1 subtype C harboring protease L23I, M46I, L89T and polymorphism at M36 position to EC50 for wild type HIV1 subtype C M36
[33] = system: Human immunodeficiency virus 1; assay: Antiviral activity against HIV1 subtype CRF02_AG harboring protease polymorphism at I36 position and M46 mutant gene infected in human cord blood mononuclear cells assessed as inhibition of viral replication on day 7 by RT activity assay; settings: Human immunodeficiency virus 1, subtype CRF02_AG, 7 days

COC(=O)N[C@H](C(=O)N[C@@H](Cc1ccccc1)[C@@H](O)CN(Cc1ccc(-c2ccccn2)cc1)NC(=O)[C@@H](NC(=O)OC)C(C)(C)C)C(C)(C)C [ATAZANAVIR]
EC50 [1]: 183 nM | EC50 [2]: 88 nM | EC50 [3]: 3.7 nM | EC50 [4]: 9.3 nM | EC50 [5]: 7.1 nM | EC50 [6]: 18.6 nM

Cc1cccc(C)c1OCC(=O)N[C@@H](Cc1ccccc1)[C@@H](O)C[C@H](Cc1ccccc1)NC(=O)[C@H](C(C)C)N1CCCNC1=O [LOPINAVIR]
EC50 [7]: 196 nM | EC50 [8]: 418 nM | EC50 [9]: 157 nM | EC50 [10]: 134 nM | Ratio EC50 [11]: 190 | Ratio EC50 [12]: 46 | Ratio EC50 [13]: 22 | Ratio EC50 [14]: 101 | EC50 [15]: 1470 nM

Cc1c(O)cccc1C(=O)N[C@@H](CSc1ccccc1)[C@H](O)CN1C[C@H]2CCCC[C@H]2C[C@H]1C(=O)NC(C)(C)C [NELFINAVIR]
EC50 [16]: 1140 nM | EC50 [17]: 9.8 nM | EC50 [18]: 1460 nM | EC50 [19]: 1.67 nM | EC50 [20]: 272 nM | EC50 [21]: 3470 nM | Ratio EC50 [22]: 2 | EC50 [23]: 5.7 nM | EC50 [24]: 202 nM | Activity [25]: Active | Activity [26]: Active | Activity [27]: Active | Ratio EC50 [28]: 1158 | Ratio EC50 [29]: 70 | Ratio EC50 [30]: 35 | Ratio EC50 [31]: 6 | Ratio EC50 [32]: 163 | EC50 [33]: 55 nM
